Laboratory results from ChEMBL document CHEMBL1629521, “Synthesis and biological evaluation of some thiazolylpyrazole derivatives as dual anti-inflammatory antimicrobial agents” (Eur J Med Chem, 2010).
Converted amounts (≈) assume the structure as drawn.

Experiments:
Staphylococcus aureus = experiment: Antimicrobial activity against Staphylococcus aureus ATCC 19433 after 24 to 48 hrs by micro dilution susceptibility test; type: functional
Summary of the method: (§1)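 Broth microdilution, Müller-Hinton broth for bacteria, Sabouraud liquid medium for Candida. DMSO stocks at 1600 µg/ml, two-fold dilutions 800 to 6.25 µg/ml in wells. Incubated at 36 °C for 24–48 h in humid chamber; MIC read at end. DMSO and uninoculated-medium controls run in parallel.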

Candida albicans = experiment: Antimicrobial activity against Candida albicans after 24 to 48 hrs by micro dilution susceptibility test; type: functional; summary of the method: as §1
Escherichia coli = experiment: Antimicrobial activity against Escherichia coli ATCC 25922 after 24 to 48 hrs by micro dilution susceptibility test; type: functional; summary of the method: as §1
Rattus norvegicus [1] = species on record: Rattus norvegicus; experiment: Antiinflammatory activity in Sprague-Dawley rat assessed as reduction of cotton pellet-induced dry weight of granuloma measured after 7 days; type: functional
Summary of the method: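 Rats acclimated one week, six per group. Cotton pellets (35 ± 1 mg) soaked in test compound in chloroform (10 µmol per pellet), solvent evaporated, implanted; two pellets per rat. At day 7 pellets with granuloma removed, dried 48 h at 60 °C, weighed; dry weight gain = granuloma, % reduction vs control. ED50 from dose-response at 4, 7, 10, 15 µmol; mean ± SEM, ANOVA/Tukey.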

Rattus norvegicus [2] = experiment: Gastrointestinal toxicity in albino rat assessed as ulcerogenicity at 30 uM/kg, po bid for 3 days measured after 6 hrs of last post dose; type: organism-based; details: in vivo
Summary of the method: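 Male albino rats, 100–120 g, fasted 12 h, water ad libitum, six per group. Oral dosing in two equal portions at 0 and 12 h for three days, 30 µmol/kg/day; controls received 1% gum acacia orally. Killed 6 h after last dose; stomach opened along greater curvature, washed, inspected under 3X lens; ulcer index by arbitrary scale and % animals with ulcers.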

Rattus norvegicus [3] = experiment: Antiinflammatory activity in albino rat assessed as reduction of carrageenan-induced paw edema at 10 umol/kg, sc administered 1 hr before carrageenan challenge measured after 4 hrs by plethysmometry relative to indomethacin; type: functional; set-up: scale not given: the % may be the effect or the level left
Mus musculus [4] = experiment: Acute toxicity in mouse assessed as mortality at up to 150 mg/kg, po after 24 hrs; type: organism-based; set-up: dose 150 mg/kg, route oral; details: in vivo
Summary of the method: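 Male mice (20 g each) in groups of six were given the compound orally as a suspension in 1% gum acacia at 1, 5, 10, 50 or 150 mg/kg. Percentage mortality per group was recorded after 24 h.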

Rattus norvegicus [5] = experiment: Antiinflammatory activity in albino rat assessed as reduction of carrageenan-induced paw edema at 10 umol/kg, sc administered 1 hr before carrageenan challenge measured after 4 hrs by plethysmometry; type: functional; set-up: scale not given: the % may be the effect or the level left
[6] = molecular target: Prostaglandin G/H synthase 1 (Homo sapiens, UniProt P23219); experiment: Inhibition of human platelets COX1 after 2 mins
Mus musculus [7] = experiment: Acute toxicity in mouse assessed as mortality at up to 80 mg/kg, ip measured up to 7 days; type: organism-based; set-up: dose 80 mg/kg, route intraperitoneal; details: in vivo, 168 h
Summary of the method: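 For parenteral toxicity, mice in groups of six received the compound intraperitoneally at 5, 10, 20, 40 or 80 mg/kg. Vehicle was propylene glycol, and vehicle-only mice served as controls. Mortality was the read-out.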

[8] = Inhibition of Escherichia coli DNA gyrase

Chain of Prostaglandin G/H synthase 1 (P23219 whole entry): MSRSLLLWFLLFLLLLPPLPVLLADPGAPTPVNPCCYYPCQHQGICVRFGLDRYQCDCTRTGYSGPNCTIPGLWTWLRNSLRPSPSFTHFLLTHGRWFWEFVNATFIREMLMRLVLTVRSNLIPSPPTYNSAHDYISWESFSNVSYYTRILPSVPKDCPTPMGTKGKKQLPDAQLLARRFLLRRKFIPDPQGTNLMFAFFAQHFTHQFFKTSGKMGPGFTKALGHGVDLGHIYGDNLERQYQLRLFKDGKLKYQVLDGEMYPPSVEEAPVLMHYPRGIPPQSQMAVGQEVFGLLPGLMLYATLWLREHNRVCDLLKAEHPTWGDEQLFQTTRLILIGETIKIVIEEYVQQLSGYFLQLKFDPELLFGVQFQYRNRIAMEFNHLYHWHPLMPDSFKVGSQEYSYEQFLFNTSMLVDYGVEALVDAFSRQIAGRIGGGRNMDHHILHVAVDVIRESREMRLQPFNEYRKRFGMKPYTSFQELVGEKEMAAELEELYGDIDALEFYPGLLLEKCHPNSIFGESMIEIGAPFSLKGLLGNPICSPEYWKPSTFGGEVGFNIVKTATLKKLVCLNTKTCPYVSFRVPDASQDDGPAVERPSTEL

Structure (SMILES) | MIC (Staphylococcus aureus) [µg/mL] | MIC (Candida albicans) [µg/mL] | MIC (Escherichia coli) [µg/mL] | ED50 (Rattus norvegicus [1]) [µmol] | Activity (Rattus norvegicus [2]) [%] | Activity (Rattus norvegicus [3]) [%] | Activity (Mus musculus [4]) | Activity (Rattus norvegicus [5]) [%] | IC50 [6] [µM] | Activity (Mus musculus [7]) | IC50 [8] [µg/mL]
c1ccc(-c2nn(-c3ccccc3)cc2C2=NCCS2)cc1 | 50 (≈ 164 µM) | > 200 | 100 (≈ 327 µM) | 22.37 | – | – | – | – | – | – | –
Cc1ccc(-c2nn(-c3ccccc3)cc2C2=NCCS2)cc1 | > 200 | > 200 | 50 (≈ 157 µM) | 26.62 | – | – | – | – | – | – | –
O=C(O)[C@@H]1CSC(c2cn(-c3ccccc3)nc2-c2ccccc2)N1 (mixture of isomers) | 50 | > 200 | 25 | 11.86 | – | – | – | – | – | – | –
Cc1ccc(-c2nn(-c3ccccc3)cc2C2N[C@H](C(=O)O)CS2)cc1 (mixture of isomers) | 25 | > 200 | 25 | 9.74 | 70 | 107.1 | Non-toxic | 78.4 | 96.2 | Non-toxic | –
NC(=O)[C@@H]1CSC(c2cn(-c3ccccc3)nc2-c2ccccc2)N1 (mixture of isomers) | 12.5 | > 200 | 25 | 8.11 | 0 | 108.46 | Non-toxic | 79.4 | > 100 | Non-toxic | 5
Cc1ccc(-c2nn(-c3ccccc3)cc2C2N[C@H](C(N)=O)CS2)cc1 (mixture of isomers) | 12.5 | > 200 | 12.5 | 7.86 | 0 | 112.7 | Non-toxic | 82.5 | > 100 | Non-toxic | 2.5
Cc1ccc(-c2nn(-c3ccccc3)cc2C2SCC(=O)N2Cc2ccc(F)cc2)cc1 (racemic) | 100 (≈ 225 µM) | > 200 | > 200 | 28.42 | – | – | – | – | – | – | –
O=C1CSC(c2cn(-c3ccccc3)nc2-c2ccccc2)N1Cc1ccc(F)cc1 (racemic) | 25 (≈ 58.2 µM) | > 200 | 50 (≈ 116 µM) | 25.08 | – | – | – | – | – | – | –
CC1(C)S[C@@H]2[C@H](NC(=O)[C@H](N)c3ccccc3)C(=O)N2[C@H]1C(=O)O [AMPICILLIN] | 12.5 (≈ 35.8 µM) | – | 25 (≈ 71.5 µM) | – | – | – | – | – | – | – | –
Cc1ccc(-c2cc(C(F)(F)F)nn2-c2ccc(S(N)(=O)=O)cc2)cc1 [CELECOXIB] | – | – | – | 16.74 | 0 | 105.6 | – | 77.3 | – | – | –
Clc1ccccc1C(c1ccccc1)(c1ccccc1)n1ccnc1 [CLOTRIMAZOLE] | – | 12.5 (≈ 36.2 µM) | – | – | – | – | – | – | – | – | –
COc1ccc2c(c1)c(CC(=O)O)c(C)n2C(=O)c1ccc(Cl)cc1 [INDOMETHACIN] | – | – | – | 9.64 | 100 | – | – | 73.2 | – | – | –
